≈ marks a conversion by molar mass, not a printed value.
Assays:
Streptococcus pneumoniae [1] = assay: Antibacterial activity against penicillin-susceptible Streptococcus pneumoniae after overnight incubation by agar dilution method; format: functional
Procedure, shortened: (§1)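 Agar dilution on Mueller-Hinton agar supplemented with 5% sheep blood. Inoculum 10^4 CFU/spot, incubated overnight at 35°C in ambient air. Test strains were clinical pneumococcal isolates. S. pneumoniae ATCC 49619 was included as the quality control strain in each run. MIC range, MIC50 and MIC90 were reported for each susceptibility category.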

Streptococcus pneumoniae [2] = assay: Antibacterial activity against penicillin-intermediate Streptococcus pneumoniae after overnight incubation by agar dilution method; format: functional
Procedure, shortened: (§2)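 Agar dilution on Mueller-Hinton agar supplemented with 5% sheep blood, inoculum 10^4 CFU/spot, read after overnight incubation at 35°C in ambient air. Clinical isolates with defined genotypes; S. pneumoniae ATCC 49619 quality control strain included in each run. MIC50/MIC90 are MICs inhibiting 50% and 90% of isolates.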

Streptococcus pneumoniae [3] = assay: Antibacterial activity against penicillin-resistant Streptococcus pneumoniae after overnight incubation by agar dilution method; format: functional; procedure, shortened: as §1
Streptococcus pneumoniae [4] = assay: Antibacterial activity against Streptococcus pneumoniae harboring erm(B) and mef(A) gene after overnight incubation by agar dilution method; format: functional
Procedure, shortened: (§3)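 Clinical isolates collected 1998–2008, with macrolide-resistance genes confirmed by PCR. MICs by agar dilution on Mueller-Hinton agar with 5% sheep blood. Inoculum 10^4 CFU/spot, incubated overnight at 35°C in ambient air. S. pneumoniae ATCC 49619 was the quality-control strain in every run.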

Streptococcus pneumoniae [5] = assay: Antibacterial activity against Streptococcus pneumoniae harboring mutation in 23S rRNA after overnight incubation by agar dilution method; format: functional; procedure, shortened: as §3
Streptococcus pneumoniae [6] = assay: Antibacterial activity against macrolide-resistant Streptococcus pneumoniae harboring mef(A) gene after overnight incubation by agar dilution method; format: functional
Procedure, shortened: (§4)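 Agar dilution MICs on Mueller-Hinton agar with 5% sheep blood. Inoculum 10^4 CFU/spot, incubated overnight at 35°C in ambient air. Clinical S. pneumoniae or group A streptococcal isolates; resistance genotypes (erm(B), erm(A), mef(A)/mef(E)) were assigned by PCR. S. pneumoniae ATCC 49619 served as QC strain in each run. Range, MIC50 and MIC90 reported per phenotype group.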

Streptococcus pneumoniae [7] = assay: Antibacterial activity against macrolide-resistant Streptococcus pneumoniae harboring erm(B) and mef(A) gene after overnight incubation by agar dilution method; format: functional; procedure, shortened: as §4
Streptococcus pyogenes [8] = assay: Antibacterial activity against macrolide-susceptible Streptococcus pyogenes after overnight incubation by agar dilution method; format: functional; procedure, shortened: as §2
Streptococcus pyogenes [9] = assay: Antibacterial activity against Streptococcus pyogenes harboring erm(B) gene after overnight incubation by agar dilution method; format: functional; procedure, shortened: as §3
Streptococcus pyogenes [10] = assay: Antibacterial activity against Streptococcus pyogenes harboring erm(A) gene after overnight incubation by agar dilution method; format: functional; procedure, shortened: as §3
Streptococcus pyogenes [11] = assay: Antibacterial activity against macrolide-resistant Streptococcus pyogenes harboring erm(B) gene after overnight incubation by agar dilution method; format: functional; procedure, shortened: as §4
Streptococcus pyogenes [12] = assay: Antibacterial activity against macrolide-resistant Streptococcus pyogenes harboring mef(A) gene after overnight incubation by agar dilution method; format: functional; procedure, shortened: as §4
Streptococcus pyogenes [13] = assay: Antibacterial activity against macrolide-resistant Streptococcus pyogenes harboring erm(A) gene after overnight incubation by agar dilution method; format: functional; procedure, shortened: as §4
Streptococcus pneumoniae [14] = assay: Antibacterial activity against macrolide-susceptible Streptococcus pneumoniae 1077 after 15 passages and 10 compound-free subculturing by retest method; format: functional
Streptococcus pneumoniae [15] = assay: Antibacterial activity against macrolide-resistant Streptococcus pneumoniae 3665 harboring mef(A) gene after 26 passages and 10 compound-free subculturing by retest method; format: functional
Streptococcus pneumoniae [16] = assay: Antibacterial activity against macrolide-resistant Streptococcus pneumoniae 1076 harboring erm(B) and mef(A) gene after 14 passages and 10 compound-free subculturing by retest method; format: functional
Procedure, shortened: (§5)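 Multistep selection by daily serial passage in subinhibitory drug concentrations. Medium was cation-adjusted Mueller-Hinton broth plus 5% lysed horse blood. Each day the next inoculum came from the tube 1–2 dilutions below the MIC whose turbidity matched the growth control, for up to 50 days. Clone MICs by CLSI macrodilution; identity to the parent confirmed by SmaI PFGE.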

Streptococcus pneumoniae [17] = assay: Antibacterial activity against macrolide-resistant Streptococcus pneumoniae 1635 harboring erm(A) gene after 49 passages and 10 compound-free subculturing by retest method; format: functional; procedure, shortened: as §5
Streptococcus pneumoniae [18] = assay: Antibacterial activity against macrolide-resistant Streptococcus pneumoniae 24 harboring erm(B) gene after overnight incubation by agar dilution method; format: functional
Streptococcus pneumoniae [19] = assay: Antibacterial activity against macrolide-resistant Streptococcus pneumoniae 2686 harboring mutation in L4 ribosomal protein after 14 passages and 10 compound-free subculturing by retest method; format: functional
Streptococcus pneumoniae [20] = assay: Antibacterial activity against macrolide-resistant Streptococcus pneumoniae 2686 harboring mutation in L4 ribosomal protein after 25 passages and 10 compound-free subculturing by retest method; format: functional
Streptococcus pneumoniae [21] = assay: Antibacterial activity against macrolide-susceptible Streptococcus pneumoniae 7127 harboring S20N mutation in L4 ribosomal protein and A105V mutation in L22 ribosomal protein after 16 passages and 10 compound-free subculturing by retest method; format: functional
Streptococcus pneumoniae [22] = assay: Antibacterial activity against macrolide-susceptible Streptococcus pneumoniae 7127 harboring S20N mutation in L4 ribosomal protein and A105V mutation in L22 ribosomal protein after 15 passages and 10 compound-free subculturing by retest method; format: functional
Streptococcus pneumoniae [23] = assay: Antibacterial activity against macrolide-resistant Streptococcus pneumoniae 3009 harboring mutation in 23S rRNA after 20 passages and 10 compound-free subculturing by retest method; format: functional
Streptococcus pneumoniae [24] = assay: Antibacterial activity against macrolide-resistant Streptococcus pneumoniae 3665 harboring mef(A) gene after overnight incubation by agar dilution method; format: functional
Streptococcus pneumoniae [25] = assay: Antibacterial activity against macrolide-resistant Streptococcus pneumoniae 1076 harboring erm(B) and mef(A) gene after overnight incubation by agar dilution method; format: functional
Streptococcus pneumoniae [26] = assay: Antibacterial activity against macrolide-resistant Streptococcus pneumoniae 2686 harboring mutation in L4 ribosomal protein after overnight incubation by agar dilution method; format: functional
Streptococcus pneumoniae [27] = assay: Antibacterial activity against macrolide-resistant Streptococcus pneumoniae 3009 harboring mutation in 23S rRNA after overnight incubation by agar dilution method; format: functional
Streptococcus pyogenes [28] = assay: Antibacterial activity against macrolide-susceptible Streptococcus pyogenes 2132 after overnight incubation by agar dilution method
Streptococcus pyogenes [29] = assay: Antibacterial activity against macrolide-resistant Streptococcus pyogenes 2368 harboring erm(B) gene after overnight incubation by agar dilution method
Streptococcus pyogenes [30] = assay: Antibacterial activity against macrolide-susceptible Streptococcus pyogenes 2132 after 50 passages following overnight incubation by agar dilution method
Streptococcus pyogenes [31] = assay: Antibacterial activity against macrolide-resistant Streptococcus pyogenes 2094 harboring erm(A) gene after 5 passages and 10 compound-free subculturing by retest method
Streptococcus pyogenes [32] = assay: Antibacterial activity against macrolide-resistant Streptococcus pyogenes 2011 harboring mef(A) gene after 35 passages and 10 compound-free subculturing by retest method
Streptococcus pyogenes [33] = assay: Antibacterial activity against macrolide-resistant Streptococcus pyogenes 237 harboring mutation in L4 ribosomal protein after 50 passages following overnight incubation by agar dilution method

CC[C@H]1OC(=O)[C@H](C)[C@@H](O[C@H]2C[C@@](C)(OC)[C@@H](O)[C@H](C)O2)[C@H](C)[C@@H](O[C@@H]2O[C@H](C)C[C@H](N(C)C)[C@H]2O)[C@](C)(OC)C[C@@H](C)C(=O)[C@H](C)[C@@H](O)[C@]1(C)O [CLARITHROMYCIN]
MIC50 (Streptococcus pneumoniae [1]): 1 µg/mL (≈ 1.34 µM)
MIC90 (Streptococcus pneumoniae [1]): > 64 µg/mL
MIC50 (Streptococcus pneumoniae [2]): 16 µg/mL (≈ 21.4 µM)
MIC90 (Streptococcus pneumoniae [2]): > 64 µg/mL
MIC50 (Streptococcus pneumoniae [3]): 16 µg/mL (≈ 21.4 µM)
MIC50 (Streptococcus pneumoniae [4]): > 64 µg/mL
MIC (Streptococcus pneumoniae [5]): 8 µg/mL (≈ 10.7 µM)
MIC50 (Streptococcus pneumoniae [6]): 2 µg/mL (≈ 2.67 µM)
MIC90 (Streptococcus pneumoniae [6]): 4 µg/mL (≈ 5.35 µM)
MIC50 (Streptococcus pneumoniae [7]): > 64 µg/mL
MIC50 (Streptococcus pyogenes [8]): 0.03 µg/mL (≈ 0.0401 µM)
MIC90 (Streptococcus pyogenes [8]): 0.06 µg/mL (≈ 0.0802 µM)
MIC50 (Streptococcus pyogenes [9]): > 64 µg/mL
MIC90 (Streptococcus pyogenes [9]): > 64 µg/mL
MIC50 (Streptococcus pyogenes [10]): 2 µg/mL (≈ 2.67 µM)
MIC90 (Streptococcus pyogenes [10]): > 64 µg/mL
MIC50 (Streptococcus pyogenes [11]): > 64 µg/mL
MIC90 (Streptococcus pyogenes [11]): > 64 µg/mL
MIC50 (Streptococcus pyogenes [12]): 4 µg/mL (≈ 5.35 µM)
MIC90 (Streptococcus pyogenes [12]): 8 µg/mL (≈ 10.7 µM)
MIC50 (Streptococcus pyogenes [13]): 2 µg/mL (≈ 2.67 µM)
MIC90 (Streptococcus pyogenes [13]): > 64 µg/mL
MIC (Streptococcus pneumoniae [14]): > 64 µg/mL
MIC (Streptococcus pneumoniae [15]): 8 µg/mL (≈ 10.7 µM)
MIC (Streptococcus pneumoniae [16]): > 64 µg/mL
MIC (Streptococcus pneumoniae [17]): > 64 µg/mL
MIC (Streptococcus pneumoniae [18]): > 64 µg/mL
MIC (Streptococcus pneumoniae [19]): > 64 µg/mL
MIC (Streptococcus pneumoniae [20]): 16 µg/mL (≈ 21.4 µM)
MIC (Streptococcus pneumoniae [21]): 0.125 µg/mL (≈ 0.167 µM)
MIC (Streptococcus pneumoniae [22]): 16 µg/mL (≈ 21.4 µM)
MIC (Streptococcus pneumoniae [23]): > 64 µg/mL
MIC (Streptococcus pneumoniae [24]): 2 µg/mL (≈ 2.67 µM)
MIC (Streptococcus pneumoniae [25]): > 64 µg/mL
MIC (Streptococcus pneumoniae [26]): 8 µg/mL (≈ 10.7 µM)
MIC (Streptococcus pneumoniae [27]): 16 µg/mL (≈ 21.4 µM)
MIC (Streptococcus pyogenes [28]): 0.03 µg/mL (≈ 0.0401 µM)
MIC (Streptococcus pyogenes [29]): > 64 µg/mL
MIC (Streptococcus pyogenes [30]): 0.016 µg/mL (≈ 0.0214 µM)
MIC (Streptococcus pyogenes [31]): 1 µg/mL (≈ 1.34 µM)
MIC (Streptococcus pyogenes [32]): 4 µg/mL (≈ 5.35 µM)
MIC (Streptococcus pyogenes [33]): 1 µg/mL (≈ 1.34 µM)
